ANO1 block = TMEM16A chloride channel inhibitors, primary screen, cell-based, HTS | HEK293 TMEM16A/YFP iodide influx fluorescence, ionomycin | 1.2% of 310,000 active | Anoctamin-1 (Mus musculus), Q8BHY3 | normalized B-score (activity score, 25-100; higher = stronger inhibition) at 10 µM | AID 588511, 2011;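 active = ratio plate-corrected score three or more library SD toward inhibition, starting fluorescence score within five deviations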;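 note: score derived from kinetic fluorescence span divided by baseline fluorescence per well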
Target sequence (Q8BHY3 whole entry, looked up): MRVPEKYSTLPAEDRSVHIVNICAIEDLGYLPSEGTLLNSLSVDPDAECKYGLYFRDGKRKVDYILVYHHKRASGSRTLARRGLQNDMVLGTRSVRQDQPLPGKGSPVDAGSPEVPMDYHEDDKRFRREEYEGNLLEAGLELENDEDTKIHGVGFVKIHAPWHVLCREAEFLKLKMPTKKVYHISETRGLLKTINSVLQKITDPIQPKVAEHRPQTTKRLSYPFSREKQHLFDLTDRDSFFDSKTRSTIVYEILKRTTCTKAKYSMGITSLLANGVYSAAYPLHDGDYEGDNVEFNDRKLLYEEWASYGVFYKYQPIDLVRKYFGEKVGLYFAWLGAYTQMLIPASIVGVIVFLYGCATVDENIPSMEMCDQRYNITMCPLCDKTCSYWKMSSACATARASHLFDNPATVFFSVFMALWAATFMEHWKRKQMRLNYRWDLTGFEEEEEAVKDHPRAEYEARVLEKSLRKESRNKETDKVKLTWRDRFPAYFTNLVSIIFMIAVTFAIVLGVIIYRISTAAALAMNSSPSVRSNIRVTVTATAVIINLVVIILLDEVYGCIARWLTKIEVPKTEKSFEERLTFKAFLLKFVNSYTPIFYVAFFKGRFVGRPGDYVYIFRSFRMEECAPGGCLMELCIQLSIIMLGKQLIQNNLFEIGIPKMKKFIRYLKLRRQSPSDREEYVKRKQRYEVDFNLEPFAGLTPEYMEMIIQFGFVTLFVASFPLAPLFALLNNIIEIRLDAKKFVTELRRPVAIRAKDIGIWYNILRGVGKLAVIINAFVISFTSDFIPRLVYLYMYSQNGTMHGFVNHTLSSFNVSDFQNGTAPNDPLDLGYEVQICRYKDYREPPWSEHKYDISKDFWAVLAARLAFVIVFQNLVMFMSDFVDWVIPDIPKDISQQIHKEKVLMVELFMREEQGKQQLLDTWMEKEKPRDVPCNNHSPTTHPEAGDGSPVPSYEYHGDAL
CHOP UPR activ = activators of apoptotic CHOP UPR arm, primary screen, cell-based, CHO-CHOP luciferase reporter, luminescence, uHTS; UPR activation; percent of tunicamycin response over DMSO baseline; activation, % at 10 µM; 0.34% of 330,000 active; AID 449763, 2010;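 active = at 10 µM dose, activation of 40% or more, normalized to positive control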;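 note: 100% = tunicamycin at 10 µg/mL and 0% = DMSO alone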
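Test system: CHO-CHOP cells, stable luciferase reporter of PERK-eIF2a-CHOP signalling | Quantity: 500 CHO-CHOP cells per well | Buffer or medium: F12 plus 10% serum | Compound dosing: 10 µM single point, 0.5% DMSO | Schedule: 6 h compound treatment, 37 °C | Signal: Luciferase luminescence | Control set: Tunicamycin high control, DMSO low control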
ANO1 activ = TMEM16A chloride channel activators or potentiators, primary screen, cell-based, HTS; Anoctamin-1 (Mus musculus), Q8BHY3; HEK293 TMEM16A/YFP-H148Q/I152L, iodide quench fluorescence; stronger effect = lower value; B-score at 10 µM; 0.3% of 340,000 active; AID 623877, 2012;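 active = fluorescence-ratio B-score plate-corrected deviation score at least 3 library SD below zero, with starting fluorescence score within 5 deviations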;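 note: channel opened by trigger with iodide after compound preincubation; score built on the fluorescence ratio of max minus min over baseline; more negative score means more quench and so TMEM16A activation or potentiation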
XBP1 UPR activ = activators of adaptive XBP1 UPR arm, primary screen, cell-based, CHO-XBP1 luciferase reporter, luminescence, uHTS. IRE1-XBP1 UPR activation; percent of tunicamycin response, DMSO as zero. activation, % at 20 µM. 0.33% of 330,000 active. AID 463104, 2010;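 active = versus positive control, 20 µM dose yields 30% or more activation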;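 note: 100% = tunicamycin at 10 µg/mL and 0% = DMSO only wells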
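Signal: luciferase luminescence; Assay system: CHO-XBP1 luciferase reporter cells; Amount: one thousand reporter cells per well; Dosing: 20 µM single concentration, DMSO 1%; Benchmarks: high control tunicamycin 10 µg/mL final, low control DMSO vehicle only; Schedule: 6 h compound exposure at 37 °C, 5% CO2; Evaluation: percent activation relative to tunicamycin reference.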
Lipid droplet = inhibitors of hepatocyte lipid droplet formation, primary screen, imaging, high-throughput imaging, BODIPY stain. 0.4% of 240,000 active. inhibition, % at 6.5 µM. AML12 mouse hepatocytes, oleate lipid droplets;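 active = lipid droplet intensity inhibited by at least 50%, with more than 500 cells counted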
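Material – AML12 mouse liver cells · Also added – oleate loading, 100 µM · Compound dosing – 6.5 µM single-point dosing · Times – overnight treatment with compound plus oleate · Measured by – fluorescence imaging, 20x objective, two fields per well · Read-out – percent inhibition of filter-corrected integrated lipid droplet intensity per well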
CHOP inhibitor = inhibitors of CHOP promoter induction, primary screen, cell-based, unfolded protein response, luciferase reporter. CHO-K1 CHOP-promoter luciferase, tunicamycin-induced, 15-18 h. inhibition, % at 10 µM. 3.8% of 220,000 active. AID 2732, 2010;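 active = compounds that reduced the stress-induced luciferase reporter signal by more than about 70% of percent inhibition, limit read from the data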;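 note: 0% = tunicamycin plus vehicle and 100% = wells without tunicamycin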
TMEM16A reconf = TMEM16A chloride channel inhibitors, confirmation, cell-based, re-confirmation | shares compounds with ANO1 block | HEK293 TMEM16A/YFP-H148Q, iodide quench fluorescence; ionomycin added to raise cell calcium | inhibition, % at 10 µM | 39% of 2,300 active;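 active = mean duplicate percent inhibition, scaled so buffer wells are 0 and the reference blocker 100, over three buffer SD above buffer mean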
HEK293 Ca mobil = calcium mobilization in TMEM16A/YFP HEK293 cells, confirmation, counter-screen for TMEM16A inhibitor project | shares compounds with ANO1 block | Fluo4 calcium mobilization | calcium response (% of ionomycin), % at 10 µM | 2% of 2,300 active | AID 652231, 2013;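 active = duplicate-averaged calcium signal over 20% of the ionomycin maximum, relative to buffer baseline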;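 note: each well's signal is peak minus trough fluorescence divided by its pre-addition baseline; 0% = buffer wells and 100% = ionomycin wells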
YFP-HEK293 quench = iodide YFP quench changes in parental YFP-HEK293, counter-screen for TMEM16A inhibitor project, cell-based | YFP ratio F(max-min)/F0 at 10 µM | 2,300 tested, under 10 active | ionomycin | shares compounds with ANO1 block;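 active = yellow fluorescent protein signal ratio exceeding the buffer control mean by over 5 SD of those controls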;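 note: ratio is mean of duplicate wells from kinetic YFP trace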
ClC-1 inh = ClC-1 chloride channel inhibition, selectivity assay for TMEM16A inhibitor project, cell-based, voltage-dependent ClC-1; CHO ClC-1-YFP, iodide influx fluorescence quench; iodide control reads 0, buffer control 100; ratio percent, % at 10 µM; AID 652236, 2013; 2,300 tested, under 10 active; shares compounds with ANO1 block;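 active = duplicate-mean ratio percent above the mean of iodide-only control wells, which defines zero, plus 5 of their SD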;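 note: higher percent means stronger block of ClC-1 iodide influx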
* = called active by the depositor; i = inactive; / = no result shown. This is a sample that favours compounds with a hit; in the whole collection about 4.2% have one here.

SMILES | ANO1 block | CHOP UPR activ | ANO1 activ | XBP1 UPR activ | Lipid droplet | CHOP inhibitor | TMEM16A reconf | HEK293 Ca mobil | YFP-HEK293 quench | ClC-1 inh
CCC(=O)Oc1ccc(C/C(=N\O)c2ccc(O)cc2O)o1 | 25* | 2.6 | i | -4.2 | 9.0 | 43.1 | 24.0%* | i | -0.934 | -20.5
O=C(CCN1C(=O)[C@@H]2Cc3ccccc3CN2C1=O)NCc1ccccc1Cl | i | -2.9 | i | -1.9 | 7.1 | / | / | / | / | /
CN1/C(=C\C(=O)COc2ccc3c(c2)OCO3)C(C)(C)c2ccccc21 | i | -3.7 | i | -2.1 | -44.5 | 85.4* | i | i | -0.727 | 4.5
CC(=O)Nc1ccc(S(=O)(=O)Nc2ccc(-n3cnnn3)cc2)cc1 | / | 0.6 | i | -2.1 | / | / | / | / | / | /
CCN(CC)S(=O)(=O)c1cc(C(=O)OCC(=O)Nc2cccc(S(=O)(=O)N(C)C)c2)ccc1F | 25* | -0.4 | i | -2.8 | 6.1 | -0.2 | i | i | -1.07 | 5.0
COc1ccc(CN(C)C(=O)c2cccc(Oc3ccccc3)c2)c(OC)c1OC | 25* | -0.1 | i | -0.7 | -31.5 | / | 32.0%* | i | -1.15 | -13.0
COc1ccc(OC)c(S(=O)(=O)Nc2cc(C(=O)O)ccc2N2CC3CC(C2)c2cccc(=O)n2C3)c1 (stereo not given) | i | 0.5 | i | -3.4 | -15.8 | -2.2 | / | / | / | /
Cc1ccc(C2Nc3ccccc3NC3=C2C(=O)CC(C)(C)C3)c(O)c1 (stereo not given) | i | 1.6 | i | -2.6 | / | / | / | / | / | /
CN(c1cccc(NC(=O)CSc2ccc(Cl)cc2)c1)S(C)(=O)=O | 100* | -2.1 | i | -2.8 | 7.1 | 24.7 | 28.0%* | i | -0.968 | -4.0
CC(=O)N(/N=C1\Sc2ccccc2C1=O)c1cccc(C)c1 | i | 5.9 | i | 6.7 | / | 44.5 | i | i | -1.14 | -15.5
COc1ccc(CCNC(=O)CCS(=O)(=O)c2ccc3c(c2)oc(=O)n3C)cc1OC | i | 1.7 | i | -4.3 | 3.2 | / | / | / | / | /
CC(=O)Nc1ccc(NC(=O)c2ccc(Cl)c(S(=O)(=O)N3CCc4ccccc43)c2)cc1 | / | / | i | / | / | / | / | / | / | /
Cc1cc(C(F)(F)F)c(C#N)c(SCC(=O)Nc2nc3ccccc3s2)n1 | i | 4.6 | i | -0.9 | 0.2 | 65.8 | / | / | / | /
O=C(c1ccccc1)c1ccc2cc(O)ccc2c1 | 25* | 5.4 | i | 4.9 | 8.4 | / | i | i | -1.05 | -1.5
O=C(c1ccc(N2C(=O)C3C4CC(C(Br)C4Br)C3C2=O)cc1)N1CCCCC1 (stereo not given) | / | 1.9 | i | -4.1 | 14.2 | / | / | / | / | /
COc1ccccc1N=c1scc(-c2ccc3c(c2)NC(=O)CO3)n1CC1CCCO1 (stereo not given) | i | -2.7 | i | 1.7 | 4.8 | 49.2 | / | / | / | /
COC(=O)c1ccc(Cn2nnc3ccccc3c2=O)o1 | i | -2.0 | i | -4.9 | / | 4.5 | / | / | / | /
N#Cc1c(N2CCN(C(=O)c3ccco3)CC2)nc(-c2ccccc2)c2c1CCCC2 | 100* | -0.1 | i | -2.8 | / | 15.0 | 23.5%* | i | -1.21 | -11.5
CCC(C)NC(=O)Cn1cnc2sc(C)c(S(=O)(=O)N3CCN(c4ccccc4OC)CC3)c2c1=O (stereo not given) | i | 0.8 | i | 4.4 | 4.4 | / | / | / | / | /
CCN(/C=N/c1sc2c(c1C#N)CCCCC2)CC | 100* | 5.7 | i | 0.7 | / | 64.2 | i | i | -1.28 | -9.0
CCOC(=O)c1c(-c2cccs2)csc1NC(=O)C(C)(C)C | 25* | -1.3 | i | -1.9 | -1.6 | -6.3 | 33.0%* | i | -1.08 | -6.0
Cc1ccccc1OCC(=O)OCC(=O)NC1CCCCCC1 | / | 0.9 | i | -0.6 | / | / | / | / | / | /
CCN(CC)c1ccc2cc(S(=O)(=O)c3ccc(Cl)cc3)c(=O)oc2c1 | i | 2.2 | i | -3.1 | -13.1 | -8.0 | i | i | -0.171 | 14.5
CCOc1ccc(C(=O)NCC(C)NC(=O)c2ccc(OCC)cc2)cc1 (stereo not given) | 25* | -2.1 | i | -2.6 | -0.3 | / | i | i | -0.789 | -11.0
CCCCc1ccc(N/C(N)=N/c2nc(C)cc(C)n2)cc1 | 100* | 12.6 | -5.55* | 12.7 | -4.9 | 54.1 | 61.5%* | 43.0%* | -1.01 | -20.5
SMILES | ANO1 block | CHOP UPR activ | ANO1 activ | XBP1 UPR activ | Lipid droplet | CHOP inhibitor | TMEM16A reconf | HEK293 Ca mobil | YFP-HEK293 quench | ClC-1 inh
CCNc1nc(CN2CCOCC2)nc2sc3c(c12)CCC3 | i | -1.2 | i | -3.9 | 7.2 | 50.0 | / | / | / | /
O=C(/C=C/c1ccccc1Cl)NCc1ccco1 | 25* | 2.8 | i | 6.6 | / | 24.3 | i | i | -0.863 | -4.0
CCCCN(CCCC)c1nc(OC)nc(-n2nnc(C(C)=O)c2C)n1 | 25* | -1.3 | i | -2.2 | / | 58.7 | 17.0%* | i | -1.1 | -12.5
O=C(COC(=O)COc1ccccc1)Nc1ncc([N+](=O)[O-])s1 | / | 0.6 | i | -2.1 | / | / | / | / | / | /
CCN1C(=O)/C(=C/C=C2/SCCN2C)SC1=S | i | 2.8 | i | -4.9 | / | -31.8 | 24.0%* | i | -0.595 | 17.0
CCc1noc(C)c1C(=O)Nc1nc(-c2cccs2)cs1 | i | 2.8 | i | 0.2 | / | / | / | / | / | /
CCc1ccc2oc(-c3cc(N)ccc3Cl)nc2c1 | i | -4.2 | / | -4.9 | 1.8 | 26.0 | / | / | / | /
COCCCNc1nc2ccccc2nc1NS(=O)(=O)c1cc(Cl)ccc1Cl | 25* | 0.5 | i | 0.4 | -15.0 | / | 16.5%* | i | -0.862 | -12.0
O=C(O)c1ccc(Nc2cc(Cl)c3nonc3c2[N+](=O)[O-])cc1 | i | 0.9 | i | -0.1 | 17.6 | -19.8 | / | / | / | /
COC(=O)C1=C(C(=O)OC)SC(=C2C(=S)C(C)(C)N(C(=O)CC(C)C)c3ccccc32)S1 | 25* | 8.9 | i | -0.7 | 19.1 | 55.9 | i | i | -1.14 | -12.5
CCCc1nc(N2CCOCC2)c(C#N)c2c1CCCC2 | 100* | -0.5 | i | -0.5 | 1.4 | 53.6 | i | i | -1.08 | -9.5
CCN(CC)C(=O)Oc1ccc2oc(=O)cc(-c3cc4cccc(OC)c4o3)c2c1 | i | -1.8 | i | -1.6 | -4.4 | / | / | / | / | /

Screening results: PubChem, several laboratories
